Laboratory results as given in ChEMBL document CHEMBL1177859, “Synthesis and antipsychotic and anticonvulsant activity of some new substituted oxa/thiadiazolylazetidinonyl/thiazolidinonylcarbazoles” (Eur J Med Chem, 2010).

Assays:
[1] = Toxicity in ip dosed rat; assay type: organism-based; settings: in vivo
[2] = test system: Rattus norvegicus; assay: Toxicity in rat assessed as time spent on rotarod at 40 mg/kg, ip by rotarod test; assay type: organism-based; set-up: dose 40 mg/kg, route intraperitoneal; settings: in vivo
Procedure, shortened: (§1)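 Rats dosed i.p.: test agents at 40 mg/kg, with a propylene glycol group at 0.5 mL. Rotarod performance test, recorded as mean time in seconds on the rod.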

[3] = test system: Rattus norvegicus; assay: Anticonvulsant activity in rat assessed as protection against maximal electric shock-induced seizures at 40 mg/kg, ip; assay type: functional; settings: route intraperitoneal
Procedure, shortened: (§2)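 Rats dosed i.p.: test agents at 40 mg/kg, with a propylene glycol group at 0.5 mL. Maximal electroshock (MES) seizure test, scored as % seizure protection.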

[4] = test system: Rattus norvegicus; assay: Anticonvulsant activity in rat assessed as protection against maximal electric shock-induced seizures at 0.5 mL, ip; assay type: functional; procedure, shortened: as §2
[5] = test system: Rattus norvegicus; assay: Toxicity in rat assessed as time spent on rotarod at 0.5 mL, ip by rotarod test; assay type: organism-based; settings: in vivo; procedure, shortened: as §1

| SMILES | LD50 [1] [mg/kg] | Time [2] [s] | Activity [3] [%] | Activity [4] [%] | Time [5] [s] |
| --- | --- | --- | --- | --- | --- |
| CN(C)c1ccc(/C=N/c2nnc(Cn3c4ccccc4c4ccccc43)o2)cc1 | > 1000 | 114 | 20 |  |  |
| COc1cc(C2SCC(=O)N2c2nnc(Cn3c4ccccc4c4ccccc43)s2)ccc1O (stereo not drawn) | > 1000 | 98.8 | 70 |  |  |
| COc1cc(C2C(Cl)C(=O)N2c2nnc(Cn3c4ccccc4c4ccccc43)s2)ccc1O (stereo not drawn) | > 1000 | 102.4 | 70 |  |  |
| O=C1CSC(c2ccccc2Br)N1c1nnc(Cn2c3ccccc3c3ccccc32)o1 (stereo not drawn) | > 1000 | 96.6 | 70 |  |  |
| O=C1CSC(c2ccc(O)cc2)N1c1nnc(Cn2c3ccccc3c3ccccc32)o1 (stereo not drawn) | > 1000 | 104.6 | 60 |  |  |
| O=C1C(Cl)C(c2ccc(O)cc2O)N1c1nnc(Cn2c3ccccc3c3ccccc32)o1 (stereo not drawn) | > 1000 | 106.4 | 50 |  |  |
| Oc1ccc(/C=N/c2nnc(Cn3c4ccccc4c4ccccc43)s2)c(O)c1 | > 1000 | 108.6 | 50 |  |  |
| O=C1CSC(c2ccc(O)cc2O)N1c1nnc(Cn2c3ccccc3c3ccccc32)s1 (stereo not drawn) | > 1000 | 102.2 | 70 |  |  |
| O=C1C(Cl)C(c2ccc(O)cc2)N1c1nnc(Cn2c3ccccc3c3ccccc32)s1 (stereo not drawn) | > 1000 | 102 | 60 |  |  |
| O=C1CSC(c2ccccc2Br)N1c1nnc(Cn2c3ccccc3c3ccccc32)s1 (stereo not drawn) | > 1600 | 96 | 90 |  |  |
| Oc1ccc(/C=N/c2nnc(Cn3c4ccccc4c4ccccc43)o2)cc1 | > 1000 | 116.4 | 20 |  |  |
| Oc1ccc(/C=N/c2nnc(Cn3c4ccccc4c4ccccc43)o2)c(O)c1 | > 1000 | 114.8 | 30 |  |  |
| Brc1ccccc1/C=N/c1nnc(Cn2c3ccccc3c3ccccc32)s1 | > 1000 | 106.8 | 60 |  |  |
| CN(C)c1ccc(C2SCC(=O)N2c2nnc(Cn3c4ccccc4c4ccccc43)o2)cc1 (stereo not drawn) | > 1000 | 104.2 | 60 |  |  |
| COc1cc(/C=N/c2nnc(Cn3c4ccccc4c4ccccc43)s2)ccc1O | > 1000 | 106.8 | 50 |  |  |
| CN(C)c1ccc(C2C(Cl)C(=O)N2c2nnc(Cn3c4ccccc4c4ccccc43)s2)cc1 (stereo not drawn) | > 1000 | 106 | 50 |  |  |

| SMILES | LD50 [1] [mg/kg] | Time [2] [s] | Activity [3] [%] | Activity [4] [%] | Time [5] [s] |
| --- | --- | --- | --- | --- | --- |
| COc1cc(C2SCC(=O)N2c2nnc(Cn3c4ccccc4c4ccccc43)o2)ccc1O (stereo not drawn) | > 1000 | 102.8 | 70 |  |  |
| COc1cc(/C=N/c2nnc(Cn3c4ccccc4c4ccccc43)o2)ccc1O | > 1000 | 112.2 | 30 |  |  |
| O=C1CSC(c2ccc(O)cc2O)N1c1nnc(Cn2c3ccccc3c3ccccc32)o1 (stereo not drawn) | > 1000 | 104.4 | 60 |  |  |
| O=C1C(Cl)C(c2ccccc2Br)N1c1nnc(Cn2c3ccccc3c3ccccc32)o1 (stereo not drawn) | > 1000 | 98.8 | 60 |  |  |
| Brc1ccccc1/C=N/c1nnc(Cn2c3ccccc3c3ccccc32)o1 | > 1000 | 110.8 | 30 |  |  |
| O=C1C(Cl)C(c2ccc(O)cc2O)N1c1nnc(Cn2c3ccccc3c3ccccc32)s1 (stereo not drawn) | > 1000 | 102.2 | 50 |  |  |
| CN(C)c1ccc(C2SCC(=O)N2c2nnc(Cn3c4ccccc4c4ccccc43)s2)cc1 (stereo not drawn) | > 1000 | 104 | 60 |  |  |
| Oc1ccc(/C=N/c2nnc(Cn3c4ccccc4c4ccccc43)s2)cc1 | > 1000 | 108.8 | 40 |  |  |
| O=C1CSC(c2ccc(O)cc2)N1c1nnc(Cn2c3ccccc3c3ccccc32)s1 (stereo not drawn) | > 1000 | 100.6 | 60 |  |  |
| O=C(CCCN1CCC(O)(c2ccc(Cl)cc2)CC1)c1ccc(F)cc1 [HALOPERIDOL] |  |  |  | 0 |  |
| CC(O)CO (stereo not drawn) [PROPYLENE GLYCOL] |  |  |  | 0 | 120 |
| O=C1C(Cl)C(c2ccc(O)cc2)N1c1nnc(Cn2c3ccccc3c3ccccc32)o1 (stereo not drawn) | > 1000 | 104.6 | 40 |  |  |
| CN(C)c1ccc(/C=N/c2nnc(Cn3c4ccccc4c4ccccc43)s2)cc1 | > 1000 | 110.2 | 40 |  |  |
| O=C1C(Cl)C(c2ccccc2Br)N1c1nnc(Cn2c3ccccc3c3ccccc32)s1 (stereo not drawn) | > 1000 | 98 | 80 |  |  |
| COc1cc(C2C(Cl)C(=O)N2c2nnc(Cn3c4ccccc4c4ccccc43)o2)ccc1O (stereo not drawn) | > 1000 | 102.4 | 50 |  |  |
| CN(C)c1ccc(C2C(Cl)C(=O)N2c2nnc(Cn3c4ccccc4c4ccccc43)o2)cc1 (stereo not drawn) | > 1000 | 100.2 | 40 |  |  |
